Data taken from publication PMC9071802 (RSC Advances, 2019).

What was measured:
[1] = test system: LasR, P. aeruginosa PAO-JG21; details: read-out: IC50, LasR activity; cited from earlier work
[2] = test system: LasR, P. aeruginosa PAO-JP2; details: read-out: IC50, LasR activity; cited from earlier work
[3] = test system: Human Embryonic Kidney cell lines (HEK-293); test: Cytotoxicity MTT assay; type: cell-based; details: HEK-293, 25, 50 and 100 μM, 24 h
Procedure, shortened: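 HEK cells were grown in high-glucose DMEM with 10% FBS and 1% pen-strep at 37 °C and 5% CO₂. They were seeded at 10⁴ cells/well and left overnight. Test compound from DMSO stock was diluted in medium to 25, 50 and 100 µM and applied for 24 h, with a DMSO blank and a positive control. MTT in phenol-red-free DMEM was added for 3 h. Formazan was dissolved in DMSO and read at 570 and 650 nm. Viability was expressed as % of untreated control.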

[4] = test system: P. aeruginosa MH602 lasB reporter strain (PlasB: gfp(ASV)); test: Quorum sensing inhibition assay, GFP fluorescence of lasB reporter strain; type: cell-based, Pseudomonas aeruginosa; details: for inhibition at 62.5 µM / inhibition at 125 µM / inhibition at 250 µM: Pseudomonas aeruginosa; for inhibition at 62.5 µM: read-out: Percentage inhibition of GFP fluorescence, 62.5 μM; for inhibition at 125 µM: read-out: Percentage inhibition of GFP fluorescence, 125 μM; for inhibition at 250 µM: read-out: Percentage inhibition of GFP fluorescence, 250 μM
Procedure, shortened: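 The reporter is a chromosomal lasB promoter–gfp(ASV) fusion responsive to 3-oxododecanoyl-HSL. Cultures were grown overnight in LB10, then diluted 1:100 in ABT with 0.25% tryptone and 0.13% yeast extract plus ampicillin 100 µg mL⁻¹ and gentamicin 20 µg mL⁻¹. Test compound in DMSO was tested at 62.5, 125 or 250 µM, with 1% DMSO controls. Cultures were incubated at 37 °C and shaken briefly before each read. Fluorescence (ex 485/em 535 nm) and OD600 were read every 30 min for 20 h, in triplicate per experiment.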

[5] = ± standard deviation, NA: no activity

SMILES | IC50 [1] | IC50 [2] | Cytotoxicity [3] | inhibition at 62.5 µM [4, 5] | inhibition at 125 µM [4, 5] | inhibition at 250 µM [4, 5] | Percentage inhibition of GFP fluorescence ([4]; 250 μM, ± standard deviation, NA: no activity, 250 µM) | QSI activity ([4]; at 62.5–250 μM)
Cc1cc2nc(N)[nH]c2cc1C [II, 5,6-dimethyl-2-aminobenzimidazole] | 1.4 µM | 2.3 µM | – | – | – | – | – | –
O=C(Cn1cc(-c2ccc([N+](=O)[O-])cc2)nn1)Nc1nc2ccccc2[nH]1 [6p, N-(1H-Benzo[d]imidazol-2-yl)-2-(4-(4-nitrophenyl)-1H-1,2,3-triazol-1-yl)acetamide] | – | – | low cytotoxicity | 63.7 ± 7.51% | 67.1 ± 5.45% | 68.2 ± 3.87% | – | –
CCCc1cn(CC(=O)Nc2nc3ccccc3[nH]2)nn1 [6a, N-(1H-Benzo[d]imidazol-2-yl)-2-(4-propyl-1H-1,2,3-triazol-1-yl)acetamide] | – | – | – | 25.1 ± 0.37% | 35.3 ± 20.4% | 50.5 ± 11.8% | – | –
Cc1cc2nc(NC(=O)Cn3cc(-c4ccc(O)cc4)nn3)[nH]c2cc1C [7j, N-(5,6-Dimethyl-1H-benzo[d]imidazol-2-yl)-2-(4-(4-hydroxyphenyl)-1H-1,2,3-triazol-1-yl)acetamide] | – | – | – | 17.6 ± 6.21% | 24.2 ± 14.5% | > 40% | 44.73 ± 13.15% | –
Cc1cc2nc(NC(=O)Cn3cc(-c4ccc(Br)cc4)nn3)[nH]c2cc1C [7h, 2-(4-(4-Bromophenyl)-1H-1,2,3-triazol-1-yl)-N-(5,6-dimethyl-1H-benzo[d]imidazol-2-yl)acetamide] | – | – | – | 31.2 ± 5.02% | 44.7 ± 14.3% | 57.6 ± 7.43% | – | –
O=C(CCc1cn(CC(=O)NC2CCCCC2)nn1)Nc1nc2ccccc2[nH]1 [10a, N-(1H-Benzo[d]imidazol-2-yl)-3-(1-(2-(cyclohexylamino)-2-oxoethyl)-1H-1,2,3-triazol-4-yl)propanamide] | – | – | – | 38.4 ± 7.72% | 42.4 ± 8.46% | 47.4 ± 2.69% | – | 38–47%
O=C(Cn1cc(-c2cccc([N+](=O)[O-])c2)nn1)Nc1nc2ccccc2[nH]1 [6q, N-(1H-Benzo[d]imidazol-2-yl)-2-(4-(3-nitrophenyl)-1H-1,2,3-triazol-1-yl)acetamide] | – | – | – | 28.2 ± 10.2% | 36 ± 6.13% | 39.4 ± 5.14% | – | –
Cc1cc2nc(NC(=O)Cn3cc(-c4ccc(C(F)(F)F)cc4)nn3)[nH]c2cc1C [7l, N-(5,6-Dimethyl-1H-benzo[d]imidazol-2-yl)-2-(4-(4-(trifluoromethyl)phenyl)-1H-1,2,3-triazol-1-yl)acetamide] | – | – | – | 36.1 ± 7.67% | 56.4 ± 5.85% | 65.8 ± 1.91% | – | –
CCCCCc1cn(CC(=O)Nc2nc3cc(C)c(C)cc3[nH]2)nn1 [7b, N-(5,6-Dimethyl-1H-benzo[d]imidazol-2-yl)-2-(4-pentyl-1H-1,2,3-triazol-1-yl)acetamide] | – | – | – | 16.9 ± 5.74% | 20.2 ± 11.5% | 26.6 ± 20.8% | – | –
Cc1cc2nc(NC(=O)CCCc3cn(CC(=O)Nc4ccccn4)nn3)[nH]c2cc1C [12c, N-(5,6-Dimethyl-1H-benzo[d]imidazol-2-yl)-4-(1-(2-oxo-2-(pyridin-2-ylamino)ethyl)-1H-1,2,3-triazol-4-yl)butanamide] | – | – | – | – | 7.07 ± 11.8% | 48.3 ± 13.4% | – | –
